In ChEMBL document CHEMBL4130549, “Synthesis and bioactivities study of new antibacterial peptide mimics: The dialkyl cationic amphiphiles” (Eur J Med Chem, 2018):
Calls of active or inactive are those of the source. The rule behind the calls is not given here.

What was measured:
Enterococcus faecalis = assay: Antibacterial activity against Enterococcus faecalis after 16 to 20 hrs by broth microdilution method; type: functional
Method in brief: (§1)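 Broth microdilution per CLSI in cation-adjusted Mueller-Hinton broth; 4-6 h cultures (~10⁸ CFU/mL) diluted to ~10⁶ CFU/mL and mixed 1:1 with twofold dilutions of water-dissolved compound (256 to 0.5 µg/mL). Incubated 16-20 h at 37 °C; MIC read visually. Each concentration run in duplicate, whole experiment repeated at least twice. MRSA, KPC and NDM-1 strains were clinical isolates.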

Staphylococcus aureus [1] = assay: Antibacterial activity against methicillin-resistant Staphylococcus aureus isolate M6 after 16 to 20 hrs by broth microdilution method; type: functional
Method in brief: (§2)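 CLSI broth microdilution in cation-adjusted Mueller-Hinton broth. A 4-6 h culture was diluted to about 10⁶ CFU/mL and mixed 1:1 with twofold compound dilutions (256–0.5 µg/mL before mixing) prepared from aqueous stocks. Plates were incubated at 37 °C for 16-20 h. Each concentration was tested in duplicate, and the experiment was repeated at least twice.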

Enterobacteriaceae [2] = assay: Antibacterial activity against NDM-1-producing Enterobacteriaceae isolate N6 after 16 to 20 hrs by broth microdilution method; type: functional; method in brief: as §1
Enterobacteriaceae [3] = assay: Antibacterial activity against NDM-1-producing Enterobacteriaceae isolate N2 after 16 to 20 hrs by broth microdilution method; type: functional; method in brief: as §1
Staphylococcus aureus [4] = assay: Antibacterial activity against methicillin-resistant Staphylococcus aureus isolate M7 after 16 to 20 hrs by broth microdilution method; type: functional; method in brief: as §2
Klebsiella pneumoniae [5] = assay: Antibacterial activity against carbapenemase-producing Klebsiella pneumoniae isolate K5 after 16 to 20 hrs by broth microdilution method; type: functional; method in brief: as §1
Staphylococcus aureus [6] = assay: Antibacterial activity against methicillin-resistant Staphylococcus aureus after 16 to 20 hrs by broth microdilution method; type: functional; method in brief: as §2
Escherichia coli [7] = assay: Induction of inner membrane permeabilization in Escherichia coli ATCC 25922 at 20 ug/ml measured every 2 mins for 12 mins by propidium iodide staining based fluorescence assay; type: functional, organism-based
Method in brief: (§3)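 Mid-log cells (~10^8 CFU/mL) pre-incubated with propidium iodide (10 µM, 50 µL), 30 min for S. aureus and 40 min for E. coli. Fluorescence (ex 535/em 617 nm) read for 8 min, then compound added to 20 µg/mL final and monitored every 2 min for 12 min. Water-treated control.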

Enterobacteriaceae [8] = assay: Antibacterial activity against NDM-1-producing Enterobacteriaceae isolate N10 after 16 to 20 hrs by broth microdilution method; type: functional; method in brief: as §1
Staphylococcus aureus [9] = assay: Antibacterial activity against methicillin-resistant Staphylococcus aureus isolate M1 after 16 to 20 hrs by broth microdilution method; type: functional; method in brief: as §2
Klebsiella pneumoniae [10] = assay: Antibacterial activity against carbapenemase-producing Klebsiella pneumoniae isolate K4 after 16 to 20 hrs by broth microdilution method; type: functional; method in brief: as §1
Escherichia coli [11] = assay: Induction of cytoplasmic membrane depolarization in Escherichia coli ATCC 25922 at 20 ug/ml measured every 2 mins for 12 mins by diSC35 staining based fluorescence assay; type: functional, organism-based
Method in brief: (§4)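 Mid-log cells (4–6 h) pelleted, washed and resuspended (~10^8 CFU/mL) in PBS for S. aureus, or in 5 mM HEPES, 5 mM glucose and 100 mM KCl (1:1:1) for E. coli. Preloaded with diSC35 (10 µM, 50 µL), 30 min for S. aureus and 40 min plus EDTA (200 µM, 50 µL) for E. coli. Baseline read 8 min (ex 622/em 670 nm), then compound added to 20 µg/mL final and read every 2 min for 12 min. Water control.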

Enterobacteriaceae [12] = assay: Antibacterial activity against NDM-1-producing Enterobacteriaceae isolate N7 after 16 to 20 hrs by broth microdilution method; type: functional; method in brief: as §1
Klebsiella pneumoniae [13] = assay: Antibacterial activity against carbapenemase-producing Klebsiella pneumoniae isolate K7 after 16 to 20 hrs by broth microdilution method; type: functional; method in brief: as §1
Klebsiella pneumoniae [14] = assay: Antibacterial activity against carbapenemase-producing Klebsiella pneumoniae isolate K10 after 16 to 20 hrs by broth microdilution method; type: functional; method in brief: as §1
Staphylococcus aureus [15] = assay: Antibacterial activity against methicillin-resistant Staphylococcus aureus isolate M2 after 16 to 20 hrs by broth microdilution method; type: functional; method in brief: as §2
Staphylococcus aureus [16] = assay: Antibacterial activity against methicillin-resistant Staphylococcus aureus isolate M5 after 16 to 20 hrs by broth microdilution method; type: functional; method in brief: as §2
Escherichia coli [17] = assay: Induction of outer membrane permeabilization in Escherichia coli ATCC 25922 at 20 ug/ml measured every 2 mins for 12 mins by NPN staining based fluorescence assay; type: functional, organism-based
Method in brief: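 Mid-log E. coli (~10^8 CFU/mL) in black plates pre-incubated about 40 min with NPN (10 µM, 50 µL). Baseline read 8 min (ex 350/em 420 nm), then compound added to 20 µg/mL final and fluorescence followed every 2 min for 12 min. Water-treated control.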

Enterobacteriaceae [18] = assay: Antibacterial activity against NDM-1-producing Enterobacteriaceae isolate N3 after 16 to 20 hrs by broth microdilution method; type: functional; method in brief: as §1
Enterobacteriaceae [19] = assay: Antibacterial activity against NDM-1-producing Enterobacteriaceae isolate N8 after 16 to 20 hrs by broth microdilution method; type: functional; method in brief: as §1
Klebsiella pneumoniae [20] = assay: Antibacterial activity against carbapenemase-producing Klebsiella pneumoniae isolate K9 after 16 to 20 hrs by broth microdilution method; type: functional; method in brief: as §1
Klebsiella pneumoniae [21] = assay: Antibacterial activity against carbapenemase-producing Klebsiella pneumoniae isolate K2 after 16 to 20 hrs by broth microdilution method; type: functional; method in brief: as §1
Klebsiella pneumoniae [22] = assay: Antibacterial activity against carbapenemase-producing Klebsiella pneumoniae isolate K8 after 16 to 20 hrs by broth microdilution method; type: functional; method in brief: as §1
Staphylococcus aureus [23] = assay: Induction of inner membrane permeabilization in Staphylococcus aureus ATCC 29213 at 20 ug/ml measured every 2 mins for 12 mins by propidium iodide staining based fluorescence assay; type: functional, organism-based; method in brief: as §3
Salmonella enterica = assay: Antibacterial activity against Salmonella enterica after 16 to 20 hrs by broth microdilution method; type: functional; method in brief: as §1
Staphylococcus aureus [24] = assay: Antibacterial activity against methicillin-resistant Staphylococcus aureus isolate M10 after 16 to 20 hrs by broth microdilution method; type: functional; method in brief: as §2
Enterobacteriaceae [25] = assay: Antibacterial activity against NDM-1-producing Enterobacteriaceae isolate N1 after 16 to 20 hrs by broth microdilution method; type: functional; method in brief: as §1
Escherichia coli [26] = assay: Antibacterial activity against Escherichia coli ATCC 25922 after 16 to 20 hrs by broth microdilution method; type: functional; method in brief: as §1
Enterobacteriaceae [27] = assay: Antibacterial activity against NDM-1-producing Enterobacteriaceae isolate N4 after 16 to 20 hrs by broth microdilution method; type: functional; method in brief: as §1
Staphylococcus aureus [28] = assay: Antibacterial activity against methicillin-resistant Staphylococcus aureus isolate M8 after 16 to 20 hrs by broth microdilution method; type: functional; method in brief: as §2
Staphylococcus aureus [29] = assay: Antibacterial activity against Staphylococcus aureus ATCC 29213 after 16 to 20 hrs by broth microdilution method; type: functional; method in brief: as §2
Klebsiella pneumoniae [30] = assay: Antibacterial activity against carbapenemase-producing Klebsiella pneumoniae after 16 to 20 hrs by broth microdilution method; type: functional; method in brief: as §1
Staphylococcus aureus [31] = assay: Antibacterial activity against methicillin-resistant Staphylococcus aureus isolate M4 after 16 to 20 hrs by broth microdilution method; type: functional; method in brief: as §2
Staphylococcus aureus [32] = assay: Induction of cytoplasmic membrane depolarization in Staphylococcus aureus ATCC 29213 at 20 ug/ml measured every 2 mins for 12 mins by diSC35 staining based fluorescence assay; type: functional, organism-based; method in brief: as §4
Enterobacteriaceae [33] = assay: Antibacterial activity against NDM-1-producing Enterobacteriaceae isolate N9 after 16 to 20 hrs by broth microdilution method; type: functional; method in brief: as §1
Klebsiella pneumoniae [34] = assay: Antibacterial activity against carbapenemase-producing Klebsiella pneumoniae isolate K3 after 16 to 20 hrs by broth microdilution method; type: functional; method in brief: as §1
Staphylococcus aureus [35] = assay: Antibacterial activity against methicillin-resistant Staphylococcus aureus isolate M9 after 16 to 20 hrs by broth microdilution method; type: functional; method in brief: as §2
Klebsiella pneumoniae [36] = assay: Antibacterial activity against carbapenemase-producing Klebsiella pneumoniae isolate K1 after 16 to 20 hrs by broth microdilution method; type: functional; method in brief: as §1
Enterobacteriaceae [37] = assay: Antibacterial activity against NDM-1-producing Enterobacteriaceae after 16 to 20 hrs by broth microdilution method; type: functional; method in brief: as §1
Staphylococcus aureus [38] = assay: Antibacterial activity against methicillin-resistant Staphylococcus aureus isolate M3 after 16 to 20 hrs by broth microdilution method; type: functional; method in brief: as §2
[39] = Hemolytic activity in sheep RBC after 1 hr; type: ADME, cell-based, Ovis aries, Erythrocyte; conditions: sheep red blood cells (erythrocytes)
Method in brief: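 Sheep RBCs suspended at 5% in PBS; 150 µL added to 50 µL compound dilutions (5120 to 10 µg/mL series). Incubated 1 h at 37 °C, then centrifuged; supernatant absorbance read at 540 nm. Lysis (%) = (A−A0)/(Atotal−A0)×100, with untreated 5% RBC as A0 and 0.1% Triton X-100 as total.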

Enterobacteriaceae [40] = assay: Antibacterial activity against NDM-1-producing Enterobacteriaceae isolate N5 after 16 to 20 hrs by broth microdilution method; type: functional; method in brief: as §1
Klebsiella pneumoniae [41] = assay: Antibacterial activity against carbapenemase-producing Klebsiella pneumoniae isolate K6 after 16 to 20 hrs by broth microdilution method; type: functional; method in brief: as §1

Which MIC (Enterococcus faecalis) does the source give for `CCCCCCCCN(CCCCCCCC)C(=O)[C@H](C)N.Cl` here?
The MIC was 8 mg/L.

And the MIC (Staphylococcus aureus [1])?
The MIC was 4 mg/L.

And the MIC (Enterobacteriaceae [2])?
The MIC was 64 mg/L.

What about the MIC (Enterobacteriaceae [3]) of the same compound?
The MIC was 64 mg/L.

What about the MIC (Staphylococcus aureus [4]) of the same compound?
The MIC was 4 mg/L.

What about the MIC (Klebsiella pneumoniae [5]) of the same compound?
Its MIC is 32 mg/L.

And the MIC (Staphylococcus aureus [6])?
The MIC was 4 mg/L.

What about the Activity (Escherichia coli [7]) of the same compound?
Its Activity is “Active”.

And the MIC (Enterobacteriaceae [8])?
Its MIC is 64 mg/L.

And the MIC (Staphylococcus aureus [9])?
The MIC was 4 mg/L.

And the MIC (Klebsiella pneumoniae [10])?
Its MIC is 32 mg/L.

And the Activity (Escherichia coli [11])?
Its Activity is “Active”.

What about the MIC (Enterobacteriaceae [12]) of the same compound?
The MIC was 64 mg/L.

What about the MIC (Klebsiella pneumoniae [13]) of the same compound?
Its MIC is 32 mg/L.

What about the MIC (Klebsiella pneumoniae [14]) of the same compound?
Its MIC is 16 mg/L.

And the MIC (Staphylococcus aureus [15])?
The MIC was 4 mg/L.

And the MIC (Staphylococcus aureus [16])?
The MIC was 4 mg/L.

And the Activity (Escherichia coli [17])?
The Activity was “Active”.

What about the MIC (Enterobacteriaceae [18]) of the same compound?
The MIC was 64 mg/L.

And the MIC (Enterobacteriaceae [19])?
Its MIC is 64 mg/L.

What about the MIC (Klebsiella pneumoniae [20]) of the same compound?
The MIC was 16 mg/L.

And the MIC (Klebsiella pneumoniae [21])?
Its MIC is 16 mg/L.

What about the MIC (Klebsiella pneumoniae [22]) of the same compound?
The MIC was 16 mg/L.

What about the Activity (Staphylococcus aureus [23]) of the same compound?
Its Activity is “Active”.

What about the MIC (Salmonella enterica) of the same compound?
The MIC was 32 mg/L.

What about the MIC (Staphylococcus aureus [24]) of the same compound?
Its MIC is 4 mg/L.

What about the MIC (Enterobacteriaceae [25]) of the same compound?
Its MIC is 64 mg/L.

What about the MIC (Escherichia coli [26]) of the same compound?
Its MIC is 4 mg/L.

And the MIC (Enterobacteriaceae [27])?
The MIC was 64 mg/L.

What about the MIC (Staphylococcus aureus [28]) of the same compound?
The MIC was 4 mg/L.

And the MIC (Staphylococcus aureus [29])?
Its MIC is 4 mg/L.

And the MIC (Klebsiella pneumoniae [30])?
Its MIC is 16 mg/L.

And the MIC (Staphylococcus aureus [31])?
The MIC was 4 mg/L.

What about the Activity (Staphylococcus aureus [32]) of the same compound?
Its Activity is “Active”.

And the MIC (Enterobacteriaceae [33])?
The MIC was 64 mg/L.

And the MIC (Klebsiella pneumoniae [34])?
Its MIC is 16 mg/L.

And the MIC (Staphylococcus aureus [35])?
Its MIC is 4 mg/L.

What about the MIC (Klebsiella pneumoniae [36]) of the same compound?
Its MIC is 16 mg/L.

What about the MIC (Enterobacteriaceae [37]) of the same compound?
Its MIC is 64 mg/L.

What about the MIC (Staphylococcus aureus [38]) of the same compound?
The MIC was 4 mg/L.

And the HC50 at 1 h [39]?
Its HC50 at 1 h is 306 µg/mL.

What about the MIC (Enterobacteriaceae [40]) of the same compound?
Its MIC is 64 mg/L.

And the MIC (Klebsiella pneumoniae [41])?
Its MIC is 32 mg/L.
